Experiments:
Rattus norvegicus [1] = assay: Biodistribution of compound in rat heart after 5 min of administration.; type: ADME, organism-based; settings: in vivo
In short: (§1)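 Female Sprague-Dawley rats (150–200 g) received the complex in normal saline (~12.5 μCi/mL) through a lateral tail vein at ~25 μCi/kg. Rats were killed by cervical dislocation 5 min after injection. Tissues were washed with saline, blotted, weighed and γ-counted to give percent injected dose/g tissue.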

[2] = (§2) Biodistribution of compound in rat muscle after 5 min of administration.; type: ADME, organism-based, Muscle tissue; settings: in vivo; in short: as §1
Rattus norvegicus [3] = assay: Biodistribution of compound in rat kidney after 5 min of administration.; type: ADME, organism-based; settings: in vivo; in short: as §1
Rattus norvegicus [4] = assay: Biodistribution of compound in rat liver after 5 min of administration.; type: ADME, organism-based; settings: in vivo; in short: as §1
[5] = Plasma protein binding (human); type: ADME, cell-free
In short: (§3)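 Test substance (0.02 mL) was added to 1.0 mL of heparinized fresh human plasma and incubated about 15 min. Duplicate samples were passed through Sephadex G-25 desalting columns by centrifugation. Eluate and gel were γ-counted for 1 min or to 1% σ error. % bound = net cpm eluate / net cpm (eluate + gel) × 100.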

Rattus norvegicus [6] = assay: Biodistribution of compound in rat brain after 5 min of administration; type: ADME, organism-based; settings: in vivo
Rattus norvegicus [7] = assay: Biodistribution of compound in rat lung after 5 min of administration.; type: ADME, organism-based; settings: in vivo; in short: as §1
Rattus norvegicus [8] = assay: Biodistribution of compound in rat blood after 5 min of administration.; type: ADME, organism-based; settings: in vivo; in short: as §1
Rattus norvegicus [9] = organism: Rattus norvegicus; assay: (§4) The compound was tested for the plasma binding in rat; type: ADME, organism-based
Rattus norvegicus [10] = assay: as §2; type: ADME, organism-based, Muscle tissue; settings: in vivo; in short: as §1
Rattus norvegicus [11] = assay: Biodistribution of compound in rat lung after 5 min of administration; type: ADME, organism-based; settings: in vivo
In short: (§5)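 Rats received the 99mTc complex in normal saline (~12.5 μCi/mL) by lateral tail vein injection at ~25 μCi/kg and were killed by cervical dislocation at the stated time. Tissues were washed with saline, blotted, weighed and γ-counted to give percent injected dose/g. Time-course values are averages of male and female rats.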

Rattus norvegicus [12] = assay: (§6) Biodistribution of compound in rat muscle after 5 min of administration; type: ADME, organism-based, Muscle tissue; settings: in vivo; in short: as §1
Rattus norvegicus [13] = assay: Biodistribution of compound in rat heart after 5 min of administration; type: ADME, organism-based; settings: in vivo
In short: as §1, with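 “the 99mTc” for “the”, “via” for “through”, “They” for “Rats”, “γ-counted, and the read-out was” for “γ-counted to give”, “dose per g” for “dose/g”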

Rattus norvegicus [14] = assay: Biodistribution of compound in rat blood after 5 min of administration; type: ADME, organism-based; settings: in vivo
In short: as §1, with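 “the 99mTc” for “the”, “via” for “through”, “They” for “Rats”, “γ-counted, and the read-out was” for “γ-counted to give”, “dose per g” for “dose/g”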

Rattus norvegicus [15] = assay: Biodistribution of compound in rat liver after 5 min of administration; type: ADME, organism-based; settings: in vivo
In short: as §1, with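 “the 99mTc” for “the”, “via” for “through”, “They” for “Rats”, “γ-counted, and the read-out was” for “γ-counted to give”, “dose per g” for “dose/g”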

Rattus norvegicus [16] = assay: Biodistribution of compound in rat kidney after 5 min of administration; type: ADME, organism-based; settings: in vivo
In short: as §1, with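 “the 99mTc” for “the”, “via” for “through”, “They” for “Rats”, “γ-counted, and the read-out was” for “γ-counted to give”, “dose per g” for “dose/g”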

Rattus norvegicus [17] = organism: Rattus norvegicus; assay: as §4; type: functional
In short: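 Plasma protein binding was measured in rat plasma samples collected during the rat biodistribution studies, after tail vein injection of the 99mTc complex in saline (~25 μCi/kg).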

Homo sapiens = organism: Homo sapiens; assay: The compound was tested for the plasma binding in human.; type: functional; in short: as §3
[18] = The compound was tested for the plasma binding in human; type: ADME, cell-free
In short: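 Fresh heparinized human plasma (1.0 mL, obtained daily) was spiked with 0.02 mL test solution and incubated about 15 min. Duplicate samples went through saline-equilibrated Sephadex G-25 desalting columns by centrifugation. Eluate and gel were γ-counted for 1 min or to 1% σ error. % bound = net cpm eluate / net cpm (eluate + gel) × 100.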

[19] = as §6; type: ADME, organism-based, Muscle tissue; settings: in vivo; in short: as §5

Substance	Dose/g (Rattus norvegicus [1])	Dose/g [2]	Dose/g (Rattus norvegicus [3])	Dose/g (Rattus norvegicus [4])	Plasma binding [5]	Dose/g (Rattus norvegicus [6])	Dose/g (Rattus norvegicus [7])	Dose/g (Rattus norvegicus [8])	Plasma binding (Rattus norvegicus [9])	Dose/g (Rattus norvegicus [10])	Dose/g (Rattus norvegicus [11])	Dose/g (Rattus norvegicus [12])	Dose/g (Rattus norvegicus [13])	Dose/g (Rattus norvegicus [14])	Dose/g (Rattus norvegicus [15])	Dose/g (Rattus norvegicus [16])	PPB (Rattus norvegicus [17])	PPB (Homo sapiens)	Plasma binding [18]	Dose/g [19]
BIS(DODECAHYDROTRIPHENYLENE) TECHNETIUM	2.6%	0.55%	12%	1%	84%	0.02%	1%	0.16%	34%	–	–	–	–	–	–	–	–	–	–	–
BIS(HEXAETHYLBENZENE) TECHNETIUM	1.3%	0.33%	10%	8.4%	84%	0.06%	5.7%	0.4%	50%	–	–	–	–	–	–	–	–	–	–	–
BIS(HEXAMETHYLBENZENE)TECHNETIUM	3%	0.55%	6.2%	0.79%	72%	0.03%	1.2%	0.16%	57%	–	–	–	–	–	–	–	–	–	–	–
BIS(INDAN)TECHNETIUM	1.1%	–	11%	1.7%	17%	–	0.98%	0.077%	6.8%	0.23%	–	–	–	–	–	–	–	–	–	–
BIS(PENTAMETHYLBENZENE) TECHNETIUM	3.5%	0.66%	5.5%	0.45%	55%	0.02%	1.6%	0.14%	57%	–	–	–	–	–	–	–	–	–	–	–
BIS(TETRAHYDROACENAPHTHENE) TECHNETIUM	4%	–	6%	0.45%	90%	–	1.4%	0.23%	27%	0.82%	–	–	–	–	–	–	–	–	–	–
BIS(TOLUENE)TECHNETIUM [listing 1 of 2 here]	–	–	–	–	–	–	–	–	–	–	0.51%	0.069%	0.22%	0.2%	2.6%	3.4%	–	–	–	–
BIS(TOLUENE)TECHNETIUM [listing 2 of 2 here]	–	–	–	–	–	–	–	–	–	–	–	–	–	–	–	–	8.9%	11%	–	–
BIS(TRINDAN) TECHNETIUM	1.5%	0.49%	9.3%	1%	27%	0.02%	1%	0.09%	23%	–	–	–	–	–	–	–	–	–	–	–
Bis(1,1,4,6,7-pentamethylindane)technetium	3.3%	0.56%	5%	1.2%	95%	0.06%	2.5%	0.49%	81%	–	–	–	–	–	–	–	–	–	–	–
Bis(1,1,4,6-tetramethylindane)technetium	3.4%	0.66%	6.4%	0.73%	94%	0.04%	1.5%	0.35%	75%	–	–	–	–	–	–	–	–	–	–	–
Bis(1,2,3,4,5,6,7,8-octahydroanthracene)technetium	1.8%	0.48%	9.1%	0.79%	35%	0.02%	0.9%	0.16%	32%	–	–	–	–	–	–	–	–	–	–	–
Bis(1,2,3,4-tetrahydronaphthalene)technetium	2.6%	–	9.1%	0.65%	51%	–	1%	0.24%	5.8%	0.51%	–	–	–	–	–	–	–	–	–	–
Bis(1,2,3,4-tetramethylbenzene)technetium	2.4%	–	8.2%	0.73%	46%	–	1.1%	0.094%	22%	0.66%	–	–	–	–	–	–	–	–	–	–
Bis(1,2,3,5-tetramethylbenzene)technetium	–	–	–	–	–	–	–	–	–	–	–	–	–	–	–	–	21%	36%	–	–
Bis(1,2,3-trimethylbenzene)technetium	–	–	–	–	–	–	–	–	6.6%	–	0.66%	0.27%	1%	0.13%	1%	9%	–	–	24%	–
Bis(1,2,4,5-tetramethylbenzene)technetium	2.3%	0.72%	9.8%	0.9%	42%	0.02%	1.3%	0.28%	18%	–	–	–	–	–	–	–	–	–	–	–
Bis(1,2,4-trimethylbenzene)technetium	–	–	–	–	–	–	–	–	12%	–	0.78%	0.32%	1.4%	0.38%	0.8%	7%	–	–	20%	–
Bis(1,2-diethylbenzene)technetium	3%	0.58%	7.8%	0.62%	84%	0.03%	1.3%	0.1%	21%	–	–	–	–	–	–	–	–	–	–	–
Bis(1,3,5-tri-tert-butylbenzene)technetium	1%	0.38%	8%	2%	81%	0.04%	1.3%	0.49%	60%	–	–	–	–	–	–	–	–	–	–	–
Bis(1,3,5-triethylbenzene)technetium	2.8%	0.63%	7.3%	1.4%	83%	0.04%	1.1%	0.24%	48%	–	–	–	–	–	–	–	–	–	–	–
Bis(1,3-diethylbenzene)technetium	2.8%	0.64%	5.1%	0.46%	64%	0.03%	1.2%	0.09%	19%	–	–	–	–	–	–	–	–	–	–	–
Bis(1,4-diethylbenzene)technetium	3.8%	0.66%	5.4%	0.58%	60%	0.03%	1.4%	0.13%	16%	–	–	–	–	–	–	–	–	–	–	–
Bis(1-methyl-(2-propyl)benzene)technetium	2.5%	–	5%	0.42%	75%	–	1.1%	0.16%	27%	0.56%	–	–	–	–	–	–	–	–	–	–
Bis(4,6-dimethylindane)technetium	3.6%	0.42%	8.4%	0.66%	57%	0.03%	1.4%	0.12%	54%	–	–	–	–	–	–	–	–	–	–	–
Bis(5-isopropyl-m-xylene)technetium	3.2%	–	6.5%	0.38%	80%	–	1.3%	0.18%	18%	0.7%	–	–	–	–	–	–	–	–	–	–
Bis(m-xylene)technetium	–	–	–	–	–	–	–	–	–	–	0.59%	–	0.47%	0.1%	2%	8%	–	–	–	0.17%
Bis(toluene)technetium [listing 1 of 2 here]	–	–	–	–	–	–	–	–	–	–	0.51%	–	0.22%	0.2%	2.6%	3.4%	–	–	–	0.069%
Bis(toluene)technetium [listing 2 of 2 here]	–	–	–	–	–	–	–	–	–	–	–	–	–	–	–	–	8.9%	11%	–	–

Reference: ChEMBL document CHEMBL1125797, “Synthesis, characterization and myocardial uptake of cationic bis(arene)technetium(I) complexes” (J Med Chem, 1991)
